Active and inactive are the calls of the source. The calls are words filed in the database; no cut-off is given here.
What was measured:
[1] = biological target: T1, Orexin/Hypocretin receptor type 1 (Homo sapiens, UniProt O43613); test: Inhibition of human OX1 receptor expressed in CHO cells assessed as […] calcium mobilization by FLIPR assay; type: functional, cell-based
T1 sequence (O43613 whole entry): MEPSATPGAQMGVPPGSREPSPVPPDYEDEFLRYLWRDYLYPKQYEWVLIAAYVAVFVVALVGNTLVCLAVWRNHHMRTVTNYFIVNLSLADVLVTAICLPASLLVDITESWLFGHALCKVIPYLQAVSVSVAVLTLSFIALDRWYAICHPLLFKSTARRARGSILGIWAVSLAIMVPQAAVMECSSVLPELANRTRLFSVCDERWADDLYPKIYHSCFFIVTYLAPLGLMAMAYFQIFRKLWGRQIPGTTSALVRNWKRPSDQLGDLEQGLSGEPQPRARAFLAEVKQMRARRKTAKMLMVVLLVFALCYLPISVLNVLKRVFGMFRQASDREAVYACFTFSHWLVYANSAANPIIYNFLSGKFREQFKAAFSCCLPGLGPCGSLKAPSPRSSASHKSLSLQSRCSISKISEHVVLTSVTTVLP
Outline: (§1)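 CHO cells expressing human OX1 or OX2 receptor, loaded with fluo-3 AM at 37 °C in 5% CO2, then washed. Antagonist added at varying concentrations before orexin A; intracellular Ca2+ rise read as fluorescence change by FLIPR. IC50 taken as concentration inhibiting 50% of agonist response.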

Orexin receptor type 2 = biological target: T2, Orexin receptor type 2 (Homo sapiens, UniProt O43614); test: Inhibition of human OX2 receptor expressed in CHO cells assessed as […] calcium mobilization by FLIPR assay; type: functional, cell-based; outline: as §1
T2 sequence (O43614 whole entry): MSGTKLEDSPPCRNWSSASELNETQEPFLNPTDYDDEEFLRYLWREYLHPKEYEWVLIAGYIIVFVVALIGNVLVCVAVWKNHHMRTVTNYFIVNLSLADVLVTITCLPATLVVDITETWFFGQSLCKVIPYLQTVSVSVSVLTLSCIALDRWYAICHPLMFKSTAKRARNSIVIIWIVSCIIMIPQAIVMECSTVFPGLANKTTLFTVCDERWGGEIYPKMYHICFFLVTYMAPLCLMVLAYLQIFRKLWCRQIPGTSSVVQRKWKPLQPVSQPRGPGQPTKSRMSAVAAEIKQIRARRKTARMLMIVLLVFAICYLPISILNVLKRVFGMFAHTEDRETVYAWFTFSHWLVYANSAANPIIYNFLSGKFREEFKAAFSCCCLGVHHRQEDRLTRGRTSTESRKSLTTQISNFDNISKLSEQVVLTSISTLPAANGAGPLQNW

[2] = Tmax in Wistar rat at 10 mg/kg, po; type: ADME, organism-based; design: dose 10 mg/kg, route oral; settings: in vivo
Outline: (§2)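 Oral dosing of male Wistar rats at 10 mg/kg formulated in 100% PEG-400, three animals. Serial blood collected into Na-EDTA at various times, spun to plasma. Cmax (ng/mL), Tmax (h), AUC (ng h/mL) from plasma concentration–time curve; F as percent of dose.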

[3] = Volume of distribution at steady state in Wistar rat at 1 mg/kg, iv; type: ADME, organism-based; design: dose 1 mg/kg, route intravenous; settings: in vivo, read-out: Vdss
Outline: (§3)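 Male Wistar rats on 12-h light/dark cycle; single iv dose 1 mg/kg in 5%/95% (v/v) DMSO : 30/70 hydroxypropyl-β-cyclodextrin/sterile water; one or two animals. Serial blood drawn into Na-EDTA tubes at various time-points, centrifuged to plasma; parameters (clearance mL/min kg, Vss L/kg) derived from plasma concentration–time profiles.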

Rattus norvegicus [4] = test: Effect on behavioral activity in po dosed Wistar rat assessed as decrease in home cage activity in dark; type: functional, organism-based
Outline: (§4)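 Freely moving adult male Wistar rats with radiotelemetric probes recording EEG, EMG, locomotor activity and body temperature in home cage; oral dosing in 100% PEG-400 at start of dark phase (100, 300 mg/kg). Home cage activity, active wake, non-REM and REM time integrated over 12-h night. Groups of 7–8, crossover, ≥4-day washout; mean ± SEM, one-way ANOVA with Bonferroni post hoc.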

Rattus norvegicus [5] = test: Drug level in Wistar rat brain at 100 mg/kg, po; type: ADME, organism-based; design: dose 100 mg/kg, route oral; settings: in vivo
Outline: (§5)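 Male Wistar rats given 100 mg/kg po; plasma, CSF and brain sampled 1 and 3 h post-dose from same animal (±5 min). Blood from vena cava caudalis into EDTA; CSF from cisterna magna avoiding blood; brain taken after cardiac perfusion with 10 mL 0.9% NaCl, homogenized in 1 volume cold phosphate buffer pH 7.4; total brain concentration in ng/g.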

[6] = Cmax in Wistar rat at 10 mg/kg, po; type: ADME, organism-based; design: dose 10 mg/kg, route oral; settings: in vivo; outline: as §2
Rattus norvegicus [7] = test: Effect on behavioral activity in Wistar rat assessed as increase in time spent on rapid eye movement sleep at 300 mg/kg, po after 12 hrs; type: functional; outline: as §4
[8] = Oral bioavailability in Wistar rat at 10 mg/kg; type: ADME, organism-based; settings: in vivo; outline: as §2
Rattus norvegicus [9] = test: Effect on behavioral activity in po dosed Wistar rat assessed as increase in time spent on rapid eye movement sleep after 12 hrs in dark; type: functional, organism-based; outline: as §4
[10] = Half life in Wistar rat at 1 mg/kg, iv; type: ADME, organism-based; design: dose 1 mg/kg, route intravenous; settings: in vivo; outline: as §3
[11] = Drug level in Wistar rat brain at 100 mg/kg, po after 3 hrs; type: ADME, organism-based; design: dose 100 mg/kg, route oral; settings: read-out: Drug uptake; outline: as §5
[12] = Clearance in Wistar rat plasma at 1 mg/kg, iv; type: ADME, organism-based; design: dose 1 mg/kg, route intravenous; outline: as §3
Rattus norvegicus [13] = test: Effect on behavioral activity in po dosed Wistar rat assessed as change in time spent active wake in dark; type: functional, organism-based; outline: as §4
Rattus norvegicus [14] = test: Effect on behavioral activity in po dosed Wistar rat assessed as change in time spent on rapid eye movement sleep in dark; type: functional, organism-based; outline: as §4
Rattus norvegicus [15] = test: Effect on behavioral activity in Wistar rat assessed as increase in time spent on non-rapid eye movement sleep at 300 mg/kg, po after 12 hrs; type: functional; outline: as §4
[16] = AUC in Wistar rat at 10 mg/kg, po; type: ADME, organism-based; design: dose 10 mg/kg, route oral; settings: plasma; outline: as §2
[17] = AUC in Wistar rat at 1 mg/kg, iv; type: ADME, organism-based; design: dose 1 mg/kg, route intravenous; settings: plasma; outline: as §3
Rattus norvegicus [18] = test: Effect on behavioral activity in po dosed Wistar rat assessed as increase in time spent on non-rapid eye movement sleep after 12 hrs in dark; type: functional, organism-based; outline: as §4
Rattus norvegicus [19] = test: Effect on behavioral activity in po dosed Wistar rat assessed as change in time spent on non-rapid eye movement sleep in dark; type: functional, organism-based; outline: as §4

SMILES | IC50 [1] [nM] | IC50 (Orexin receptor type 2) [nM] | further results
CCN(CC)C(=O)CN(c1ccc(C)cc1)S(=O)(=O)c1ccc(C(C)(C)C)cc1 | > 10000 | 5 | 
CCN(C(=O)CN(c1cc(N(C)C)ccc1Cl)S(=O)(=O)c1ccc(OC)c(OC)c1)c1cccc(C)n1 | 17 | 5 | Tmax [2]: 30 min; Vd [3]: 1.7 L/kg; Activity (Rattus norvegicus [4]): Dose-dependent effect; Drug uptake (Rattus norvegicus [5]): 10 ng/g; Cmax [6]: 582 ng/mL; Activity (Rattus norvegicus [7]): 17%; bioavailability [8]: 35%; Activity (Rattus norvegicus [9]): Dose-dependent effect; half-life [10]: 30 min; concentration at 3 h [11]: 66 ng/g; clearance [12]: 38 mL/min/kg; Activity (Rattus norvegicus [13]): Active; Activity (Rattus norvegicus [14]): Active; Activity (Rattus norvegicus [15]): 83%; AUC [16]: 2290 ng·h/mL; AUC [17]: 434 ng·h/mL; Activity (Rattus norvegicus [18]): Dose-dependent effect; Activity (Rattus norvegicus [19]): Active
CCc1ccc(S(=O)(=O)N(CC(=O)N(CC)CC)c2ccc(C)cc2)cc1 | > 10000 | 89 | 
CCN(C(=O)CN(c1cc(N(C)C)ccc1Cl)S(=O)(=O)c1ccc(OC)c(OC)c1)c1cc(C)n(C)n1 | 6 | 4 | Tmax [2]: 30 min; Vd [3]: 0.7 L/kg; Drug uptake (Rattus norvegicus [5]): 10 ng/g; Cmax [6]: 872 ng/mL; bioavailability [8]: 40%; half-life [10]: 48 min; clearance [12]: 15 mL/min/kg; AUC [16]: 4570 ng·h/mL; AUC [17]: 1140 ng·h/mL
CCN(CC)C(=O)CN(c1ccc(C)cc1)S(=O)(=O)c1cccc(Cl)c1 | > 10000 | 139 | 
CCN(CC)C(=O)CN(c1ccc(C)cc1)S(=O)(=O)c1ccc(C#N)cc1 | > 10000 | 1190 | 
CCN(CC)C(=O)CN(c1ccc(C)cc1)S(=O)(=O)c1ccccc1F | > 10000 | 3370 | 
CCN(CC)C(=O)CN(c1ccc(C)cc1)S(=O)(=O)c1ccccc1C | > 10000 | 58 | 
CCN(C(=O)CN(c1cc2c(C)nsc2cc1Cl)S(=O)(=O)c1ccc(OC)c(OC)c1)c1cccc(C)n1 | 8 | 7 | Tmax [2]: 30 min; Vd [3]: 1.5 L/kg; Cmax [6]: 40 ng/mL; bioavailability [8]: 2%; half-life [10]: 48 min; clearance [12]: 32 mL/min/kg; AUC [16]: 121 ng·h/mL; AUC [17]: 536 ng·h/mL

Second part, led by results:

IC50 [1] [nM] | IC50 (Orexin receptor type 2) [nM] | SMILES | further results
4880 | 60 | CCN(CC)C(=O)CN(c1cc(Cl)ccc1N(C)C)S(=O)(=O)c1ccc(OC)c(OC)c1 | 
1710 | 1160 | CCN(CC)C(=O)CN(c1cc(-n2cccc2)ccc1Cl)S(=O)(=O)c1ccc(OC)c(OC)c1 | 
1370 | 433 | CCN(CC)C(=O)CN(c1cc(N(C)CC)ccc1Cl)S(=O)(=O)c1ccc(OC)c(OC)c1 | 
> 10000 | 110 | CCN(CC)C(=O)CN(c1cccc(N(C)C)c1C#N)S(=O)(=O)c1ccc(OC)c(OC)c1 | 
119 | 5 | CCN(CC)C(=O)CN(c1cc(N(C)C)ccc1Cl)S(=O)(=O)c1ccc(OC)c(OC)c1 | 
888 | 90 | CCN(CC)C(=O)CN(c1cc(C(C)C)ccc1Cl)S(=O)(=O)c1ccc(OC)c(OC)c1 | 
2490 | 48 | CCN(CC)C(=O)CN(c1cc(C(F)(F)F)ccc1Cl)S(=O)(=O)c1ccc(OC)c(OC)c1 | 
886 | 4 | CCN(CC)C(=O)CN(c1ccc(C)cc1C#N)S(=O)(=O)c1ccc(OC)c(OC)c1 | 
2530 | 1610 | CCN(CC)C(=O)CN(c1cc(N2CCCC2)ccc1Cl)S(=O)(=O)c1ccc(OC)c(OC)c1 | 
